Only a selection was taken, and hits are over-represented in it overall.
GSK3 alpha inh = blocks human GSK-3 alpha kinase. AID 2650. inhibition, % at 10 µM. P49840. hit rate 0.1% among 320,000. ADP-Glo luminescence, 60 min;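 active = more than half of replicates show inhibition above 20%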;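 also: GST-tagged GSK-3 alpha with peptide substrate and 25 µM ATP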
GSK3beta inhib = human GSK3beta kinase inhibition; AID 2097; GST-GSK3beta kinase, ADP-Glo luminescence, 60 min; hits give low values; hit rate 0.038% among 300,000; activity score (negative = inhibition), % at 10 µM;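 active = more than half of replicate wells score below -50%, meaning over 50% inhibition versus plate controls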
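Test system – GST-tagged human GSK3beta kinase, cell-free · Incubation – 60 min enzyme reaction, room temperature · Signal – ADP-Glo luminescence · Also added – peptide substrate and ATP at 25 µM · Controls – DMSO neutral wells and GW8510 at 20 µM as positive · Buffer or medium – Tris/MgCl2 kinase buffer · Measure – Luminescence-derived activity versus plate DMSO and GW8510 wells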
CDK5 inh = CDK5/p35 (human) kinase inhibition; Recombinant CDK5/p35, ADP-Glo luminescence, 60 min; hit rate 0.01% among 330,000; inhibition, % at 10 µM; AID 488839;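 active = highest replicate inhibition of at least 50% and at least 75% of replicates reaching 50%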
Target sequence (Q00535 whole entry, looked up): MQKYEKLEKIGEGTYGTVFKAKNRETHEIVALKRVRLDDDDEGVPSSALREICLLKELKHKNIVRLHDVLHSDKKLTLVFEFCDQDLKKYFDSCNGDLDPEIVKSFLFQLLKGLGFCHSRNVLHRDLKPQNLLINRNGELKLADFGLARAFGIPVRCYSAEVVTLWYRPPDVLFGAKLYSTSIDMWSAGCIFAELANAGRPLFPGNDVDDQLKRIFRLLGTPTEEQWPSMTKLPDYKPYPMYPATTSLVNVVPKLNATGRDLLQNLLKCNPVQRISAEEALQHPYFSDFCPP
Target sequence (Q15078 whole entry, looked up): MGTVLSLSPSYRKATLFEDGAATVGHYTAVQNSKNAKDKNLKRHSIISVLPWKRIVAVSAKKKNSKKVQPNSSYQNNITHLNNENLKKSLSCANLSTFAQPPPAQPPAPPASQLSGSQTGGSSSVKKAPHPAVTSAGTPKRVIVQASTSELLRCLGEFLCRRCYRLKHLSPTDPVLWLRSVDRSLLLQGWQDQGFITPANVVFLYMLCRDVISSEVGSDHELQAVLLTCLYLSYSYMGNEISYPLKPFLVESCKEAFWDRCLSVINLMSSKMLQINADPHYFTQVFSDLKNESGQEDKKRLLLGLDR
DYRK1A inh = blocks rat Dyrk1A kinase activity. AID 504441. hit rate 0.43% among 310,000. ADP-Glo luminescence, NFATc1 peptide. inhibition, % at 12.5 µM; in the data active = inhibition above about 50%
STK33 kinase inh = human STK33 kinase inhibition | inhibition, % at 10 µM | hit rate 0.073% among 320,000 | Q9BYT3 | purified STK33, MBP phosphorylation, ADP-Glo luminescence;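 active = inhibition at or above 25%, using the most active replicate where run in duplicate; inactive = inhibition below 25%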
ADP-Glo artifact = interferes with ADP-Glo luciferase readout without Dyrk1A | shares compounds with DYRK1A inh | ADP-Glo luciferase artifact assay, no Dyrk1A, luminescence | AC50, µM (doses to about 12 µM) | 1,300 tested, under 10 active | AID 588348;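 active = fitted half-maximal dose AC50 no more than ten times the top valid tested dose, with luminescence dropping as dose rises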
Each line names hits and unclear results; the compound was inactive in the other large screens (follow-up assays come after a bar, where shown).

CCCCC[C@@H]1C=C(C(=O)O)[C@H](c2ccc(F)cc2)N1S(=O)(=O)c1ccc(C)cc1	none (no result: GSK3beta inhib, DYRK1A inh)
c1ccc(-c2nnc(CSc3ccc4c(c3)OCCO4)o2)cc1	DYRK1A inh 53.8 | ADP-Glo artifact inactive
COc1nc(C)ccc1-c1noc(-c2ccccn2)n1	DYRK1A inh 56.7 | ADP-Glo artifact inactive
O=C(Nc1ccccc1O)c1csc2c1CCCC2	none
Cc1nc(NC(=O)c2ccccc2)sc1-c1csc(NCc2ccccc2)n1	none
COc1ccc2c(c1OC)C(=O)OC2C1c2c(cc3c(c2OC)OCO3)CCN1C (centres undefined)	none
O=C(O)c1ccc(/C=N/Nc2ccc(C(F)(F)F)cn2)cc1	CDK5 inh 56.9, DYRK1A inh 54.0 (no result: GSK3 alpha inh, STK33 kinase inh) | ADP-Glo artifact inactive
COc1ccc(Nc2ncnc3ccccc23)c(OC)c1	none
CN(Nc1cccc(Cl)c1)c1cccc(Cl)c1	none (no result: GSK3 alpha inh, GSK3beta inhib, STK33 kinase inh)
Cn1c(CNC(=O)CCNC(=O)c2cccc(Cl)c2)cc(=O)n(C)c1=O	none
Nc1c(C(=O)NCc2ccccc2)nnn1Cc1ccccc1	DYRK1A inh 60 | ADP-Glo artifact inactive
O=C(Nc1cccc(Cl)c1)Nc1nccs1	DYRK1A inh 59 | ADP-Glo artifact inactive
COc1cc(C(=O)Nc2ccc3c(c2)CCCN3C(=O)c2ccco2)c([N+](=O)[O-])cc1OC	none
Cc1ccc(N2CN=c3s/c(=C\c4ccccn4)c(=O)n3C2)cc1	DYRK1A inh 52 | ADP-Glo artifact inactive
CC(C)(C)NC(=O)C(=O)NC(=O)c1c(F)cccc1Cl	DYRK1A inh 63 | ADP-Glo artifact inactive
O=C(OCc1nnc(-c2ccccc2)o1)c1ccc2c(c1)OCO2	none
O=C(C[C@@H]1C/C=C\C[C@H](Cc2ccc(F)cc2)C(=O)OCCNC1=O)NCCO	none (no result: GSK3beta inhib)
O=C(Nc1cccc(Cl)c1)ON=C1c2ccccc2-c2ccccc21	DYRK1A inh 50.3 | ADP-Glo artifact inactive
Cc1ccc(C(=O)Nc2ccc3ccccc3n2)cc1	none
COc1ccc(OC)c(Nc2nc(NCCCN(C)C)nc(N)c2[N+](=O)[O-])c1	GSK3 alpha inh 88, GSK3beta inhib -65
O=C(C1CC(=O)N(C2CCCC2)C1)N1CCN(c2ccc(F)cc2)CC1 (centres undefined)	DYRK1A inh 61.1 (no result: GSK3 alpha inh, STK33 kinase inh) | ADP-Glo artifact inactive
COc1ccc(NC(=S)N(CCc2c(C)[nH]c3ccccc23)Cc2cccnc2)cc1	DYRK1A inh 60 | ADP-Glo artifact inactive
O=S(=O)(Nc1c(S(=O)(=O)c2ccccc2)c2nc3ccccc3nc2n1C1CCCCC1)c1ccccc1	DYRK1A inh 74.9 | ADP-Glo artifact inactive
CN(C)CCNc1ccc(CO)c2sc3ccc(O)cc3c(=O)c12	DYRK1A inh 76.7 (no result: GSK3 alpha inh, GSK3beta inhib, STK33 kinase inh) | ADP-Glo artifact inactive
C=CCN1C(=O)c2ccc(C(=O)N3CCN(S(=O)(=O)c4cccc(Cl)c4)CC3)cc2C1=O	none
COCCCNc1nc(N)c([N+](=O)[O-])c(Nc2cc(OC)ccc2OC)n1	none
CCc1ccc(C(=O)Nc2cccc(-c3nn[nH]n3)c2)s1	DYRK1A inh 82.9 | ADP-Glo artifact inactive
CCN(CC(=O)Nc1cccc(OC)c1)CC(=O)Nc1cccc2ccccc12	none (no result: GSK3beta inhib)
NC(=O)c1ccc(NC(=O)CSc2cn(CC(=O)N3CCOCC3)c3ccccc23)cc1	none
Cc1cccc(OCC(=O)Nc2nc3ccc([N+](=O)[O-])cc3s2)c1	DYRK1A inh 64 | ADP-Glo artifact inactive
Cc1nc(NC(=O)c2ccccc2)sc1-c1csc(N)n1	DYRK1A inh 60 | ADP-Glo artifact inactive
COc1cccc(NC(=O)c2sc(NC(=O)c3ccncc3)nc2C)c1	DYRK1A inh 54.2 | ADP-Glo artifact inactive
CCC1(CC)NC(=O)N(CC(=O)Nc2sc3c(c2C(N)=O)CCC3)C1=O	DYRK1A inh 66 | ADP-Glo artifact inactive
Cc1ccc(N(C(=O)c2cnccn2)C(C(=O)NC2CCCCC2)c2ccc(O)cc2)cc1 (centres undefined)	none
Cc1ccc2nc(NC(=O)CSc3nnc(C)c(=O)n3N)sc2c1	none (no result: GSK3 alpha inh, STK33 kinase inh)
Cc1c(O)ccc2c(CN(C)Cc3ccccc3)cc(=O)oc12	DYRK1A inh 59.2 | ADP-Glo artifact inactive
Cc1ccc(S(=O)(=O)N(CC(=O)N2CCN(c3ccc(F)cc3)CC2)C2CCCCC2)cc1	none
CCOC(=O)C1=C(C)NC2=C(C(=O)CCC2)C1c1cccs1 (centres undefined)	none
COc1ccc2nc3c(cc2c1)c(NC(=O)c1cccs1)nn3CC(C)C	GSK3 alpha inh 72.6, GSK3beta inhib -92.0, DYRK1A inh 89.4 | ADP-Glo artifact inactive
COc1ccccc1CCN=C(N)NS(=O)(=O)c1ccccc1F	none
Cc1cccc(CNc2ncnc3ccc(-c4ccc5c(c4)OCO5)cc23)c1	DYRK1A inh 50.8 (no result: GSK3beta inhib) | ADP-Glo artifact inactive
COc1ccc(/C=C(/C(=O)c2cccs2)N2C=CC=CC2=C(C#N)C#N)cc1	DYRK1A inh 64 (no result: GSK3 alpha inh, STK33 kinase inh) | ADP-Glo artifact inactive
O=C(Nc1cccc2ncccc12)c1cc([N+](=O)[O-])ccc1Cl	none
C=CCOC(=O)C1=C(C)NC(=O)NC1c1ccc(Cl)cc1 (centres undefined)	DYRK1A inh 67 | ADP-Glo artifact inactive
COC(=O)C1=C(C)N(Cc2ccccc2)C(=NCc2cccc(C(F)(F)F)c2)N[C@H]1c1cccc(C(F)(F)F)c1	none (no result: GSK3beta inhib)
CCc1ccc(C(=O)NNC(=O)CCC2CCCCC2)cc1	none
Oc1ccc2nnc3c(Br)cnn3c2c1	DYRK1A inh 77.2 | ADP-Glo artifact inactive
CN(C)S(=O)(=O)c1ccc(Cl)c(C(=O)Nc2cccc3ncccc23)c1	DYRK1A inh 85.2 (no result: GSK3beta inhib) | ADP-Glo artifact inactive
Cc1ccc(NC(=O)c2ccc(Cl)cc2Cl)cc1O	none
Cc1ccc(S(=O)(=O)N2CCN(S(=O)(=O)c3ccccc3Br)CC2)cc1	none (no result: GSK3 alpha inh, GSK3beta inhib, STK33 kinase inh)
Oc1ccc(/C=N/NC(=S)Nc2cccnc2)cc1	none
O=C(Nc1cccc(-c2nn[nH]n2)c1)c1csc2c1CCCC2	DYRK1A inh 56.0 | ADP-Glo artifact inactive
Cc1cc2c(ccc3[nH]onc32)n1	DYRK1A inh 51 | ADP-Glo artifact inactive
COCCN=C1N[C@@H](c2cccc(C(F)(F)F)c2)C(C(=O)OC)=C(C)N1Cc1ccccc1	DYRK1A inh 57 | ADP-Glo artifact inactive
Cc1cccc(NC(=O)COC(=O)c2n[nH]c3ccccc23)c1C	none (no result: GSK3beta inhib)
Oc1ccc(/C=N/Nc2ccc(C(F)(F)F)cn2)cc1	STK33 kinase inh 31 (no result: DYRK1A inh)
COc1ccc(-c2cn(-c3ccccc3)nc2C(=O)O)cc1OC	none
CC(=O)Nc1cccc(-c2cnc(N)c(C(=O)c3cccnc3)n2)c1	GSK3 alpha inh 88.5, DYRK1A inh 88.2 (no result: GSK3beta inhib) | ADP-Glo artifact inactive
CCOC(=O)c1ncn2c1[C@@H]1CCNC1C(=O)c1cc(OC)ccc1-2 (some centres undefined)	none (no result: GSK3beta inhib)
O=C(O)CSc1ncnc2scc(-c3ccccc3)c12	DYRK1A inh 72.9 | ADP-Glo artifact inactive
Cc1cccc(OCC(=O)Nc2nc3ccc([N+](=O)[O-])cc3s2)c1C	none
COC(=O)[C@]1(Cc2ccccc2)N[C@H](CN(C)C(=O)c2ccc(C)cc2)[C@@H]2C(=O)N(Cc3ccccc3)C(=O)[C@@H]21	none (no result: GSK3 alpha inh, GSK3beta inhib, STK33 kinase inh)
O=C(OC[C@H]1O[C@@H](OC(=O)c2cc(O)c(O)c(OC(=O)c3cc(O)c(O)c(O)c3)c2)[C@H](OC(=O)c2cc(O)c(O)c(OC(=O)c3cc(O)c(O)c(O)c3)c2)[C@@H](OC(=O)c2cc(O)c(O)c(OC(=O)c3cc(O)c(O)c(O)c3)c2)[C@@H]1OC(=O)c1cc(O)c(O)c(OC(=O)c2cc(O)c(O)c(O)c2)c1)c1cc(O)c(O)c(OC(=O)c2cc(O)c(O)c(O)c2)c1	GSK3 alpha inh 91, STK33 kinase inh 28 (no result: GSK3beta inhib, CDK5 inh, DYRK1A inh)

Screens deposited in PubChem BioAssay by Broad Institute.
